Assay results published in ChEMBL document CHEMBL4138196, “Discovery and structure-activity relationship of novel 4-hydroxy-thiazolidine-2-thione derivatives as tumor cell specific pyruvate kinase M2 activators” (Eur J Med Chem, 2018).

Legend:
[1] = molecular target: Pyruvate kinase PKM (Homo sapiens, UniProt P14618); experiment: Activation of N-terminal His -tagged human PKM2 expressed in Escherichia coli BL21 using PEP as substrate measured at 30 secs intervals for between 3 and 6 mins by fluorescent pyruvate kinase-lactate dehydrogenase coupled assay
[2] = test system: NCI-H1299; experiment: Antiproliferative activity against human H1299 cells after 48 hrs by MTS assay; type: functional, cell-based; settings: NCI-H1299, 48 h
Procedure, shortened: (§1)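 Cells grown in RPMI 1640 with 9% FBS at 37°C, 5% CO2. 3000-10000 cells/well were left to attach 12 h, then given compound at five concentrations, or DMSO as vehicle control, for 48 h. MTS was added for 3 h at 37°C and absorbance read at 490 nm. IC50 (50% growth inhibition) was taken from triplicate dose-response curves.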

[3] = test system: HCT-116; experiment: Antiproliferative activity against human HCT116 cells after 48 hrs by MTS assay; type: functional, cell-based; settings: HCT-116, 48 h; procedure, shortened: as §1
[4] = test system: HeLa; experiment: Antiproliferative activity against human HeLa cells after 48 hrs by MTS assay; type: functional, cell-based; procedure, shortened: as §1
[5] = test system: PC-3; experiment: Antiproliferative activity against human PC3 cells after 48 hrs by MTS assay; type: functional, cell-based; settings: PC-3, 48 h; procedure, shortened: as §1
[6] = Antiproliferative activity against HELF after 48 hrs by MTS assay; parameters: species or system Homo sapiens; procedure, shortened: as §1

Chain of Pyruvate kinase PKM (P14618 whole entry): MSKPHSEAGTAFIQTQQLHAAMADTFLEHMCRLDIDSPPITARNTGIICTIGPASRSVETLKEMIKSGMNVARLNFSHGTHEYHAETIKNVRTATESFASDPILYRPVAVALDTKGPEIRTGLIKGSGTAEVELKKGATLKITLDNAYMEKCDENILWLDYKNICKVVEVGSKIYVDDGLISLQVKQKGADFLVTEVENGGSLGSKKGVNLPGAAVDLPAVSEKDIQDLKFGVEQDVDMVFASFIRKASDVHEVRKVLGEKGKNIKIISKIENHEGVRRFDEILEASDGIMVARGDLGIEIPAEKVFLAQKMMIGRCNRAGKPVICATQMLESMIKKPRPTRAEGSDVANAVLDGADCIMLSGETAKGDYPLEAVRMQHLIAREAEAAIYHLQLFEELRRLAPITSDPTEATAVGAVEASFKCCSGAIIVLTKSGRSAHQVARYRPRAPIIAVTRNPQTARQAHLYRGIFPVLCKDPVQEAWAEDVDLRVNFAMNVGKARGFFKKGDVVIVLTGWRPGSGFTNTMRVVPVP

Structure (SMILES) | AC50 [1] [µM] | IC50 [2] [nM] | IC50 [3] [nM] | IC50 [4] [nM] | IC50 [5] [nM] | IC50 [6] [µM]
O=S(=O)(Nc1ccc(C2(O)CSC(=S)N2Cc2cccnc2)cc1)c1cccs1 (stereo unspecified) | 1.47 | 1230 | 1440 | 420 | 1250 | 
COc1ccc(S(=O)(=O)Nc2ccc(C3(O)CSC(=S)N3Cc3cccnc3)cc2)cc1 (stereo unspecified) | 4.69 | 960 | 1750 | 480 | 1070 | 8.63
O=S(=O)(Nc1ccc(C2(O)CSC(=S)N2Cc2cccnc2)cc1)c1ccc(F)cc1 (stereo unspecified) | > 20 | 1310 | 3500 | 570 | 1400 | 
O=[N+]([O-])c1ccccc1S(=O)(=O)Nc1ccc(C2(O)CSC(=S)N2Cc2cccnc2)cc1 (stereo unspecified) | > 20 | 1750 | 2300 | 610 | 3870 | 
O=S(=O)(Nc1ccc(C2(O)CSC(=S)N2Cc2cccnc2)cc1)c1ccccc1F (stereo unspecified) | > 20 | 1450 | 1180 | 550 | 2680 | 
Cc1ccc(S(=O)(=O)Nc2ccc(C3(O)CSC(=S)N3Cc3cccnc3)cc2)cc1 (stereo unspecified) | > 20 | 1200 | 2180 | 440 | 940 | 
CS(=O)(=O)c1cccc(-c2ccc(CN3C(=S)SCC3(O)c3ccc(NS(=O)(=O)c4ccc5c(c4)OCCO5)cc3)cn2)c1 (stereo unspecified) | 17.6 | 1020 | 920 | 510 | 1350 | 
O=S(=O)(Nc1ccc(C2(O)CSC(=S)N2Cc2cnc3ccccc3c2)cc1)c1ccc2c(c1)OCCO2 (stereo unspecified) | 1.75 | 1810 | 1280 | 550 | 1280 | 
O=S(=O)(Nc1ccc(C2(O)CSC(=S)N2Cc2cccnc2)cc1)c1ccccc1 (stereo unspecified) | 2.96 | 1440 | 1700 | 450 | 990 | 
O=S(=O)(Nc1ccc(C2(O)CSC(=S)N2Cc2cccnc2)cc1)c1cccc2cccnc12 (stereo unspecified) | 0.52 | 2430 | 2110 | 840 | 2350 | 
Cc1cccc(S(=O)(=O)Nc2ccc(C3(O)CSC(=S)N3Cc3cccnc3)cc2)c1 (stereo unspecified) | 6.25 | 1680 | 1730 | 1140 | 1110 | 
Cc1ccncc1CN1C(=S)SCC1(O)c1ccc(NS(=O)(=O)c2ccc3c(c2)OCCO3)cc1 (stereo unspecified) | > 20 | 510 | 410 | 340 | 1530 | 7.21
O=S(=O)(Nc1ccc(C2(O)CSC(=S)N2Cc2cccnc2)cc1)c1ccccc1-c1ccccc1 (stereo unspecified) | > 20 | 2700 | 6110 | 1100 | 2810 | 
O=C1CCc2cc(S(=O)(=O)Nc3ccc(C4(O)CSC(=S)N4Cc4cccnc4)cc3)ccc2N1 (stereo unspecified) | 0.74 | 1650 | 1640 | 710 | 4290 | 
CC(=O)O[C@H]1C(=O)[C@@]2(C)[C@H]([C@H](OC(=O)c3ccccc3)[C@]3(O)C[C@H](OC(=O)[C@H](O)[C@@H](NC(=O)c4ccccc4)c4ccccc4)C(C)=C1C3(C)C)[C@]1(OC(C)=O)CO[C@@H]1C[C@@H]2O [PACLITAXEL] |  | 7830 | 1370 |  | 4570 | 
CS(=O)(=O)Nc1ccc(C2(O)CSC(=S)N2Cc2cccnc2)cc1 (stereo unspecified) | > 20 | 1250 | 1560 | 860 | 2200 | 
CN(c1ccc(C2(O)CSC(=S)N2Cc2cccnc2)cc1)S(=O)(=O)c1cccc2cccnc12 (stereo unspecified) | > 20 | 2470 | 2320 | 930 | 6150 | 

Structure (SMILES) | AC50 [1] [µM] | IC50 [2] [nM] | IC50 [3] [nM] | IC50 [4] [nM] | IC50 [5] [nM] | IC50 [6] [µM]
COc1cccc(S(=O)(=O)Nc2ccc(C3(O)CSC(=S)N3Cc3cccnc3)cc2)c1 (stereo unspecified) | 5.95 | 930 | 2620 | 590 | 930 | 6.9
O=S(=O)(Nc1ccc(C2(O)CSC(=S)N2CCc2cccnc2)cc1)c1ccc2c(c1)OCCO2 (stereo unspecified) | > 20 | 1280 | 1040 | 620 | 2160 | 
N#Cc1ccc(S(=O)(=O)Nc2ccc(C3(O)CSC(=S)N3Cc3cccnc3)cc2)cc1 (stereo unspecified) | > 20 | 1470 | 1800 | 770 | 4110 | 
O=S(=O)(Nc1ccc(C2(O)CSC(=S)N2Cc2cnccn2)cc1)c1ccc2c(c1)OCCO2 (stereo unspecified) | 2.15 | 1720 | 850 | 550 | 920 | 
O=S(=O)(Cc1ccccc1)Nc1ccc(C2(O)CSC(=S)N2Cc2cccnc2)cc1 (stereo unspecified) | 7.24 | 1550 | 3320 | 1260 | 2440 | 
Cc1ccccc1S(=O)(=O)Nc1ccc(C2(O)CSC(=S)N2Cc2cccnc2)cc1 (stereo unspecified) | 1.19 | 1630 | 2410 | 550 | 1580 | 
O=S(=O)(Nc1ccc(C2(O)CSC(=S)N2Cc2cccnc2)cc1)c1cccc(F)c1 (stereo unspecified) | > 20 | 1140 | 4110 | 480 | 2190 | 
O=c1ccc2cc(S(=O)(=O)Nc3ccc(C4(O)CSC(=S)N4Cc4cccnc4)cc3)ccc2o1 (stereo unspecified) | > 20 | 1650 | 1410 | 690 | 2400 | 
O=S(=O)(Nc1ccc(C2(O)CSC(=S)N2Cc2cccnc2)cc1)c1cccc2ccccc12 (stereo unspecified) | > 20 | 1530 | 2610 | 630 | 1690 | 
O=C1COc2ccc(S(=O)(=O)Nc3ccc(C4(O)CSC(=S)N4Cc4cccnc4)cc3)cc2N1 (stereo unspecified) | > 20 | 2120 | 1840 | 780 | 1950 | 
O=S(=O)(Nc1ccc(-c2csc(=S)n2Cc2cccnc2)cc1)c1cccc2cccnc12 | > 20 | > 20000 | > 20000 | > 20000 | > 20000 | 
O=S(=O)(Nc1ccc(C2(O)CSC(=S)N2Cc2cccnc2)cc1)c1c[nH]c2ncccc12 (stereo unspecified) | 1.41 | 2000 | 1550 | 760 | 1260 | 
O=[N+]([O-])c1ccc(S(=O)(=O)Nc2ccc(C3(O)CSC(=S)N3Cc3cccnc3)cc2)cc1 (stereo unspecified) | > 20 | 1220 | 2720 | 260 | 1310 | 
O=S(=O)(Nc1ccc(C2(O)CSC(=S)N2Cc2cccnc2)cc1)c1ccccc1N1CCOCC1 (stereo unspecified) | > 20 | 1240 | 3450 | 1330 | 8620 | 
O=[N+]([O-])c1cccc(-c2ccccc2S(=O)(=O)Nc2ccc(C3(O)CSC(=S)N3Cc3cccnc3)cc2)c1 (stereo unspecified) | > 20 | 2960 | 3890 | 1400 | 3260 | 
COc1ccc(Cl)cc1S(=O)(=O)Nc1ccc(C2(O)CSC(=S)N2Cc2cccnc2)cc1 (stereo unspecified) | > 20 | 1620 | 3690 | 1110 | 4510 | 
Cc1cc(C)c(S(=O)(=O)Nc2ccc(C3(O)CSC(=S)N3Cc3cccnc3)cc2)c(C)c1 (stereo unspecified) | > 20 | 1750 | 1650 | 940 | 1330 | 
